These results are taken from ChEMBL document CHEMBL1121628, “Synthesis of isomeric thienobenzothiazines and their effect on dopamine metabolism in rat brain” (1980).

What all share (format): functional
The species entered for test [1] is Rattus norvegicus. Kind of test: Effective dose causing a homovanillic acid (HVA) concentration three fold the control level in rat striatum. The gist of the method:
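Male albino Wistar rats (180-250 g) received drug i.p. in 0.9% NaCl with a little ascorbic acid, made fresh and kept from light. Controls got saline-ascorbic acid. Rats were decapitated 2 h later and the corpus striatum dissected. HVA was read fluorometrically as the mean of left and right striata. Four to six doses, 3-6 rats each; threefold-HVA dose taken from log dose-response curves.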

In test [2] the test system is Rattus norvegicus. Kind of test: Tested for neuroleptic activity by measuring the increase in homovanillic acid (HVA) level in rat nucleus accumbens at dosage of 15 umol/kg. The gist of the method:
(§1)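 Freshly made in 0.9% NaCl with a little ascorbic acid and kept from light, given ip to male Wistar rats (180-250 g); controls got saline-ascorbic acid. Rats decapitated 2 h post-dose and the brain region dissected. HVA was measured by a semiautomatic fluorometric method and expressed as % of control levels. 3-6 rats per dose.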

Test [3] concerns Rattus norvegicus. Kind of test: Tested for neuroleptic activity by measuring the increase in homovanillic acid (HVA) level in rat nucleus accumbens at dosage of 5 umol/kg.
The test system of test [4] is Rattus norvegicus. Kind of test: Tested for neuroleptic activity by measuring the increase in homovanillic acid (HVA) level in rat nucleus accumbens at dosage of 10 umol/kg.
Test [5] deals with Rattus norvegicus. Kind of test: Tested for neuroleptic activity by measuring the increase in homovanillic acid (HVA) level in rat corpus striatum at dosage of 10 umol/kg. The procedure, abridged:
(§2)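 Wistar male rats (180-250 g) were dosed i.p. at the stated level in fresh, light-protected 0.9% NaCl with a little ascorbic acid; controls received saline-ascorbic acid. They were decapitated at 2 h and the corpus striatum removed. HVA was assayed by a semiautomatic fluorometric method, averaging both striata, with 3-6 rats per dose. Values are expressed as % of control HVA.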

In test [6] the test system is Rattus norvegicus. Kind of test: Tested for neuroleptic activity by measuring the increase in homovanillic acid (HVA) level in rat corpus striatum at dosage of 5 umol/kg. The gist of the method:
as §2

Test [7] deals with Rattus norvegicus. Kind of test: Tested for neuroleptic activity by measuring the increase in homovanillic acid (HVA) level in rat corpus striatum at dosage of 25 umol/kg. The gist of the method:
as §2

Test [8] relates to Rattus norvegicus. Kind of test: Tested for neuroleptic activity by measuring the increase in homovanillic acid (HVA) level in rat tuberculum olfactorium at dosage of 5 umol/kg. The gist of the method:
as §1

In test [9] the test system is Rattus norvegicus. Kind of test: Tested for neuroleptic activity by measuring the increase in homovanillic acid (HVA) level in rat corpus striatum at dosage of 15 umol/kg. The procedure, abridged:
as §2

The test system of test [10] is Rattus norvegicus. Kind of test: Tested for neuroleptic activity by measuring the increase in homovanillic acid (HVA) level in rat tuberculum olfactorium at dosage of 10 umol/kg. The procedure, abridged: as §1
Test [11] deals with Rattus norvegicus. Kind of test: Tested for neuroleptic activity by measuring the increase in homovanillic acid (HVA) level in rat tuberculum olfactorium at dosage of 15 umol/kg. The gist of the method:
as §1

Test [12] relates to Rattus norvegicus. Kind of test: Tested for neuroleptic activity by measuring the increase in homovanillic acid (HVA) level in rat nucleus accumbens at dosage of 25 umol/kg.
Test [13] concerns Rattus norvegicus. Kind of test: Tested for neuroleptic activity by measuring the increase in homovanillic acid (HVA) level in rat tuberculum olfactorium at dosage of 25 umol/kg. The procedure, abridged: as §1
Test [14] relates to Rattus norvegicus. Kind of test: Tested for neuroleptic activity by measuring the increase in homovanillic acid (HVA) level in rat tuberculum olfactorium at dosage of 30 umol/kg. The gist of the method: as §1
The test system of test [15] is Rattus norvegicus. Kind of test: Tested for neuroleptic activity by measuring the increase in homovanillic acid (HVA) level in rat nucleus accumbens at dosage of 20 umol/kg.
Test [16] concerns Rattus norvegicus. Kind of test: Tested for neuroleptic activity by measuring the increase in homovanillic acid (HVA) level in rat corpus striatum at dosage of 30 umol/kg. The gist of the method: as §2
Test [17] relates to Rattus norvegicus. Kind of test: Tested for neuroleptic activity by measuring the increase in homovanillic acid (HVA) level in rat corpus striatum at dosage of 20 umol/kg. The gist of the method: as §2
Test [18] has as its system Rattus norvegicus. Kind of test: Tested for neuroleptic activity by measuring the increase in homovanillic acid (HVA) level in rat tuberculum olfactorium at dosage of 20 umol/kg. The procedure, abridged:
as §1

The test system of test [19] is Rattus norvegicus. Kind of test: Tested for neuroleptic activity by measuring the increase in homovanillic acid (HVA) level in rat nucleus accumbens at dosage of 30 umol/kg.
Test [20] concerns Rattus norvegicus. Kind of test: Tested for neuroleptic activity by measuring the increase in homovanillic acid (HVA) level in rat corpus striatum at dosage of 50 umol/kg. The gist of the method:
as §2

The subject of test [21] is Rattus norvegicus. Kind of test: Tested for neuroleptic activity by measuring the increase in homovanillic acid (HVA) level in rat tuberculum olfactorium at dosage of 50 umol/kg. The gist of the method:
as §1

For test [22], the system named is Rattus norvegicus. Kind of test: Tested for neuroleptic activity by measuring the increase in homovanillic acid (HVA) level in rat nucleus accumbens at dosage of 50 umol/kg.
Test [23] deals with Rattus norvegicus. Kind of test: Tested for neuroleptic activity by measuring the increase in homovanillic acid (HVA) level in rat nucleus accumbens at dosage of 75 umol/kg.
Test [24] deals with Rattus norvegicus. Kind of test: Tested for neuroleptic activity by measuring the increase in homovanillic acid (HVA) level in rat tuberculum olfactorium at dosage of 75 umol/kg. The procedure, abridged:
as §1

In test [25] the test system is Rattus norvegicus. Kind of test: Tested for neuroleptic activity by measuring the increase in homovanillic acid (HVA) level in rat corpus striatum at dosage of 75 umol/kg. The gist of the method:
as §2

In turn, `Cl.OCCN1CCN(CCCN2c3ccccc3Sc3cscc32)CC1` gave an ED300 in the test listed under Rattus norvegicus [1] of 13.7 µM/kg.
Turning to `CN(C)CCCN1c2cscc2Sc2ccc(Cl)cc21`, the ED300 in the test listed under Rattus norvegicus [1] turned out to be 19.2 µM/kg.
As to `CN(C)CCCN1c2cc(Cl)ccc2Sc2ccsc21`, the ED300 in the test listed under Rattus norvegicus [1] is 350 µM/kg.
Regarding `CN(C)CCCN1c2cscc2Sc2ccc(C(F)(F)F)cc21`, the HVA control in the test with Rattus norvegicus [2] stood at 260%; with Rattus norvegicus [3] it was 125%; in the test with Rattus norvegicus [4] it was 185%; with Rattus norvegicus [5], 310%; in the test with Rattus norvegicus [6], 140%; with Rattus norvegicus [7] it was 445%. Also, the HVA control in the test with Rattus norvegicus [8] stood at 100%; in the test with Rattus norvegicus [9], 340%; in the test on Rattus norvegicus [10], 160%; in the test with Rattus norvegicus [11], 210%; in the test on Rattus norvegicus [12], 390%; with Rattus norvegicus [13], 270%. This molecule also came in with an ED300 in the test filed under Rattus norvegicus [1] of 9.2 µM/kg.
`CN(C)CCCN1c2ccccc2Sc2sccc21`: the ED300 in the test filed under Rattus norvegicus [1] came out at 480 µM/kg.
Regarding `Cl.OCCN1CCN(CCCN2c3cc(Cl)ccc3Sc3sccc32)CC1`, the ED300 in the test listed under Rattus norvegicus [1] came out at 3.27 µM/kg.
Molecule `CN(C)CCCN1c2ccccc2Sc2cscc21` registered an ED300 in the test listed under Rattus norvegicus [1] of 460 µM/kg.
As to `Cl.OCCN1CCN(CCCN2c3cscc3Sc3ccc(C(F)(F)F)cc32)CC1`, the ED300 in the test listed under Rattus norvegicus [1] amounted to 0.54 µM/kg.
The molecule `Cl.OCCN1CCN(CCCN2c3cc(C(F)(F)F)ccc3Sc3ccsc32)CC1` had an ED300 in the test listed under Rattus norvegicus [1] of 4 µM/kg.
The molecule `Cl.OCCN1CCN(CCCN2c3cc(C(F)(F)F)ccc3Sc3sccc32)CC1` yielded an ED300 in the test filed under Rattus norvegicus [1] of 0.75 µM/kg.
The same measure, in the same setting: as for `Cl.OCCN1CCN(CCCN2c3cscc3Sc3ccc(Cl)cc32)CC1`, the figure is 1.5 µM/kg.
Still for that read-out and setting: as for `Cl.OCCN1CCN(CCCN2c3cc(Cl)ccc3Sc3ccsc32)CC1`, the figure is 20.5 µM/kg; as for `CN(C)CCCN1c2cc(Cl)ccc2Sc2sccc21`, 36 µM/kg.
`CN(C)CCCN1c2cc(C(F)(F)F)ccc2Sc2sccc21`: the HVA control with Rattus norvegicus [4] is listed as 250%; in the test on Rattus norvegicus [5], 320%; with Rattus norvegicus [10], 180%; with Rattus norvegicus [14] it was 280%; in the test with Rattus norvegicus [15], 350%; in the test with Rattus norvegicus [16] it was 430%. Besides, the HVA control in the test on Rattus norvegicus [17] is reported as 410%; with Rattus norvegicus [18] it was 240%; in the test on Rattus norvegicus [19], 360%; with Rattus norvegicus [20], 510%; in the test on Rattus norvegicus [21], 300%; in the test with Rattus norvegicus [22] it was 510%. In addition, the ED300 in the test filed under Rattus norvegicus [1] turned out to be 6.1 µM/kg.
`Cl.OCCN1CCN(CCCN2c3ccccc3Sc3sccc32)CC1` registered an ED300 in the test filed under Rattus norvegicus [1] of 18.9 µM/kg.
Take `CN(C)CCCN1c2cc(C(F)(F)F)ccc2Sc2ccsc21`: the HVA control with Rattus norvegicus [2] came out at 100%; with Rattus norvegicus [23] it was 375%; in the test with Rattus norvegicus [9], 130%; with Rattus norvegicus [24] it was 200%; in the test on Rattus norvegicus [20] it was 310%; with Rattus norvegicus [21] it was 150%. The HVA control with Rattus norvegicus [25] is listed as 440%; in the test on Rattus norvegicus [22], 180%. The ED300 in the test filed under Rattus norvegicus [1] is 30.1 µM/kg.
